The list is not random: actives were taken first. Their share in the collection is about 9.6%.
b-catenin transl = beta-catenin nuclear translocation modulation; 0.3% of 190,000 active; nuclear translocation activity, % at 5 µM; HeLa beta-catenin nuclear translocation, immunofluorescence imaging;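 active = nuclear translocation activity above 50% at 5 µM, with a well cell count of 50 or more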;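 note: per-cell ratio of nuclear to cytoplasmic median beta-catenin stain intensity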
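Test system: HeLa cells, endogenous beta-catenin; Compound: single 5 µM dose plus 0.02–20 µM confirmation series; Times: compound exposure 24 h at 37°C; Signal: fluorescence imaging of beta-catenin antibody stain plus DAPI; Read-out: % activation, nuclear-to-cytoplasmic median beta-catenin signal ratio per cell.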
BaF3 parental = reduces parental Ba/F3 cell viability, JAK2V617F counter-screen | CellTiter-Glo ATP luminescence | inhibition, % at 5.6 µM | 1.1% of 220,000 active | AID 1486;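 active = inhibition above a per-campaign cutoff, the mean inhibition of all tested compounds plus 3 SD, cut at about 27% in these data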
MT stabilize HCS = microtubule stabilization, imaging screen; % tubulin-high responders, % at 10 µM; 0.83% of 200,000 active; AID 2205; HeLa tubulin immunostaining HCS, 24 h; share of cells brighter than vehicle mean+2SD;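 active = plate Z-score above 3 for both tubulin-high and condensed-nucleus cell shares, with cell loss under 80%, at 10 µM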;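 note: anti alpha tubulin signal scored within the nucleus-defined area of each cell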
Lmaj promast = Leishmania major promastigote growth inhibition; inhibition, % at 10 µM; Leishmania major promastigotes, resazurin fluorescence viability; 9% of 200,000 active; in the data active = inhibition above about 50%;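 note: promastigotes grown with compound for 44 hours at 28 °C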
Ba/F3 V617F tox = loss of viability in JAK2V617F-driven Ba/F3 cells; Ba/F3 EpoR-JAK2V617F viability, ATP luminescence; inhibition, % at 5.6 µM; 1.1% of 220,000 active;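 active = inhibition above the campaign mean plus 3 SD over all tested compounds, cut at about 24% in these data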;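 note: cytokine-independent growth of Ba/F3 cells driven by EpoR plus mutant JAK2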
APP 5UTR inh = APP translation inhibition; SH-SY5Y APP 5'UTR-luciferase reporter, luminescence; inhibition, % at 2 µM; 0.82% of 190,000 active; AID 1285;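 active = inhibition above a set limit, derived from the sample mean plus 3 SD, cut at about 45% in these data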
Hits are given with their value.

Cc1nn(-c2cc(N3CCNCC3)ccc2[N+](=O)[O-])c(=O)c2ccccc12 was read as b-catenin transl inactive, BaF3 parental inactive, MT stabilize HCS inactive, Lmaj promast 67, Ba/F3 V617F tox inactive and APP 5UTR inh inactive.
For COC(=O)c1ccc(CSc2nc3c(c(=O)n2-c2ccccc2)SCC3)o1 the results were b-catenin transl inactive, BaF3 parental inactive, MT stabilize HCS inactive, Lmaj promast 87, Ba/F3 V617F tox inactive and APP 5UTR inh inactive.
For COc1ccc(-c2[nH]ncc2CN(CCO)Cc2cccs2)c(F)c1 the results were b-catenin transl inactive, BaF3 parental inactive, MT stabilize HCS inactive, Lmaj promast inactive, Ba/F3 V617F tox inactive and APP 5UTR inh inactive.
For CCOc1ccc2nc(NC(=O)c3ccoc3C)sc2c1 the results were b-catenin transl inactive, BaF3 parental 28, MT stabilize HCS inactive, Lmaj promast inactive, Ba/F3 V617F tox 27 and APP 5UTR inh inactive.
Screening Cc1ccc(C(=O)c2sc(Nc3ccccc3)c(C#N)c2N)cc1 returned BaF3 parental inactive, MT stabilize HCS inactive, Lmaj promast 74.5, Ba/F3 V617F tox inactive and APP 5UTR inh inactive.
Screening CCS(=O)(=O)N1Cc2ccccc2CC1C(=O)Nc1nnc(SCc2c(Cl)cccc2Cl)s1 (stereo not drawn) returned b-catenin transl inactive, BaF3 parental inactive, MT stabilize HCS inactive, Lmaj promast 81, Ba/F3 V617F tox inactive and APP 5UTR inh inactive.
Screening CC(C)(C)Sc1ccccc1S(=O)(=O)C(C)(C)C returned b-catenin transl inactive, BaF3 parental inactive and Ba/F3 V617F tox inactive.
Screening O=C(c1ccc(S(=O)(=O)N2CCOCC2)cc1)N1CCN(c2cccc(Cl)c2)CC1 returned BaF3 parental inactive, MT stabilize HCS inactive, Lmaj promast inactive, Ba/F3 V617F tox inactive and APP 5UTR inh inactive.
CCc1ccc(OCC(=O)NC(C)(C)C)cc1 was read as b-catenin transl inactive, BaF3 parental inactive, MT stabilize HCS inactive, Lmaj promast 62.7, Ba/F3 V617F tox inactive and APP 5UTR inh inactive.
Cc1cccc(N2CCN(C(=O)N3CCOCC3)CC2)c1C was read as b-catenin transl inactive, BaF3 parental inactive, MT stabilize HCS 35.8, Lmaj promast inactive, Ba/F3 V617F tox inactive and APP 5UTR inh inactive.
O=c1c2ccccc2nc2n1-c1ccccc1CCC2 was read as BaF3 parental inactive, MT stabilize HCS inactive, Lmaj promast inactive, Ba/F3 V617F tox inactive and APP 5UTR inh inactive.
For Nc1c(C(=O)c2ccccc2)sc(Nc2ccccc2)c1S(=O)(=O)c1ccccc1 the results were b-catenin transl inactive, BaF3 parental inactive, MT stabilize HCS inactive, Lmaj promast 94.8, Ba/F3 V617F tox inactive and APP 5UTR inh inactive.
For COc1cccc(CNc2ccccc2O)c1OCc1ccccc1F the results were b-catenin transl inactive, BaF3 parental inactive, MT stabilize HCS inactive, Lmaj promast 62, Ba/F3 V617F tox inactive and APP 5UTR inh inactive.
Screening CC(Nc1cc(N2CCNCC2)ccc1[N+](=O)[O-])c1ccccc1 (stereo not drawn) returned b-catenin transl inactive, BaF3 parental inactive, MT stabilize HCS inactive, Lmaj promast 100, Ba/F3 V617F tox inactive and APP 5UTR inh inactive.
O=C(c1cccc(C(F)(F)F)c1)C1CCCN(C(=O)CCCN2CCCC2=O)C1 (stereo not drawn) was read as b-catenin transl inactive, BaF3 parental inactive, MT stabilize HCS inactive, Lmaj promast inactive, Ba/F3 V617F tox inactive and APP 5UTR inh inactive.
For COc1ccc(C(=O)c2sc3nc(C)cc(-c4cccs4)c3c2N)cc1 the results were b-catenin transl inactive, BaF3 parental inactive, MT stabilize HCS inactive, Lmaj promast 73, Ba/F3 V617F tox inactive and APP 5UTR inh inactive.
COc1ccc(S(=O)(=O)N(C(=O)C(C)C)c2ccc3oc(=O)sc3c2)cc1 was read as b-catenin transl inactive, BaF3 parental inactive, MT stabilize HCS inactive, Lmaj promast inactive, Ba/F3 V617F tox inactive and APP 5UTR inh inactive.
For CCNC(=S)NC1CC2CCC(C1)N2Cc1ccccc1 (stereo not drawn) the results were b-catenin transl inactive, BaF3 parental inactive, MT stabilize HCS inactive, Lmaj promast inactive, Ba/F3 V617F tox inactive and APP 5UTR inh inactive.
`Cc1cc(OCCOCCNC(C)C)cc(C)c1Cl` gave b-catenin transl inactive, BaF3 parental inactive, MT stabilize HCS inactive, Lmaj promast 98 and Ba/F3 V617F tox inactive.
Screening CNc1ncnc(Sc2ccc(Cl)cc2)c1[N+](=O)[O-] returned b-catenin transl inactive, BaF3 parental inactive and Ba/F3 V617F tox inactive.
For CC(=O)N(CCCN(C)C)Cc1ccccn1 the results were b-catenin transl inactive, BaF3 parental inactive and Ba/F3 V617F tox inactive.
O=C(Nc1ccc(Cl)cc1)N1CCC(c2nc(-c3ccccc3Cl)no2)CC1 was read as b-catenin transl inactive, BaF3 parental inactive, MT stabilize HCS inactive, Lmaj promast inactive, Ba/F3 V617F tox inactive and APP 5UTR inh inactive.
Screening C[N+](C)(CC#Cc1ccccc1)CC(=O)c1ccccc1 returned b-catenin transl inactive, BaF3 parental inactive, MT stabilize HCS inactive, Lmaj promast inactive, Ba/F3 V617F tox inactive and APP 5UTR inh inactive.
`O=C(/C(=N\Nc1ccc(Br)cc1)Sc1nnnn1-c1ccccc1)c1ccccc1` gave b-catenin transl inactive, BaF3 parental inactive, MT stabilize HCS inactive, Lmaj promast inactive, Ba/F3 V617F tox inactive and APP 5UTR inh inactive.
`CCCOC(=O)c1ccc(-c2c(C)noc2-c2ccc(OC)cc2O)o1` gave BaF3 parental inactive, MT stabilize HCS inactive, Lmaj promast 56.2, Ba/F3 V617F tox inactive and APP 5UTR inh inactive.
For CSc1ncnc2c1cnn2-c1ccc(C)cc1C the results were b-catenin transl inactive, BaF3 parental inactive, MT stabilize HCS inactive, Lmaj promast inactive, Ba/F3 V617F tox inactive and APP 5UTR inh inactive.
For Cc1ccc(C(=O)N/N=C\c2ccccc2[N+](=O)[O-])cn1 the results were b-catenin transl inactive, BaF3 parental inactive, MT stabilize HCS inactive, Lmaj promast inactive, Ba/F3 V617F tox inactive and APP 5UTR inh inactive.
Fc1ccc(-c2ccc(/C=N\n3cnnc3)o2)cc1Cl was read as b-catenin transl inactive, BaF3 parental inactive, MT stabilize HCS inactive, Lmaj promast 95, Ba/F3 V617F tox inactive and APP 5UTR inh inactive.
For COc1ccc(/C=N\Nc2ncc(F)c(N3CCOCC3)n2)cc1OC the results were b-catenin transl inactive, BaF3 parental inactive and Ba/F3 V617F tox inactive.
For Cc1cc(C)c2c(N)c(C(=O)c3ccc(Cl)cc3)sc2n1 the results were b-catenin transl inactive, BaF3 parental inactive, MT stabilize HCS inactive, Lmaj promast 71, Ba/F3 V617F tox inactive and APP 5UTR inh inactive.

Bioassay records: PubChem, several laboratories
